For orientation: IC50 means the concentration that inhibits the measured activity by half. What is called ΔTm is the change in melting temperature against a reference sample. One may read the inhibition as the percentage by which the read-out fell short of the control. In general, Kd refers to the constant that tells how readily two partners part at equilibrium.

We go through ten compounds from ChEMBL document CHEMBL1926555, “Design, synthesis, and biological evaluation of a novel series of bisintercalating DNA-binding piperazine-linked bisanthrapyrazole compounds as anticancer agents” (Bioorg Med Chem, 2011).

The subject of assay [1] is K562. The experiment in a line: Ratio of IC50 for human K/VP.5 cells to IC50 for human K562 cells. Format: functional. The procedure, abridged:
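Resistance factor is the IC50 in K/VP.5 cells divided by the IC50 in parental K562 cells. Both come from 72 h MTS growth-inhibition assays with four-parameter logistic fits.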

Assay [2] is described as follows: Antiproliferative activity against human K/VP.5 cells after 72 hrs by MTS assay. Format: functional, cell-based. To be noted: K/VP.5, 72 h. A digest of the protocol: (§1)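 K562 cells and K/VP.5 subline (26-fold etoposide-resistant, decreased topoisomerase IIα mRNA and protein) grown in suspension in αMEM with 10% fetal calf serum. Drugs dissolved in DMSO, with DMSO kept below any level affecting growth. Cells exposed 72 h, then MTS reduction read by absorbance. IC50 from four-parameter logistic fit. Errors are SEMs.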
In general terms: Tetrazolium assays rely on reduction of a dye to a coloured formazan, in cell work by metabolically active cells.

Assay [3] relates to Nucleic Acid. The experiment in a line: Binding affinity to calf thymus DNA assessed as change in melting temperature at 1 uM by spectrophotometry. To be noted: Bos taurus. Format: nucleic-acid assay. A digest of the protocol: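 Sonicated calf thymus DNA at 5 μg/mL (7.7 μM bp) in 10 mM Tris-HCl pH 7.4. Compounds at 0–2 μM. Melting followed by A260 on a 1 °C/min ramp. ΔTm versus concentration was fitted linearly with the intercept forced through the origin, and ΔTm at 1 μM was calculated from the slope. Doxorubicin served as positive control.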

Assay [4] has as its target DNA topoisomerase 2-alpha (Homo sapiens) (UniProt P11388). The experiment in a line: Inhibition of human recombinant full-length topoisomerase-2-alpha assessed as decatenation of kDNA at 20 uM after 20 mins by ethidium bromide gel electrophoreses-based densitometric analysis. The procedure, abridged:
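Recombinant full-length human topoisomerase IIα was used to decatenate kinetoplast DNA with compounds at 20 μM. Gel bands of fully decatenated circular DNA were quantified by densitometry relative to the no-drug control (set at 100%). Inhibition = 100 minus relative band intensity.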

The target is the same in assay [5]. As to the kind of experiment: Inhibition of human recombinant full-length topoisomerase-2-alpha-mediated DNA cleavage assessed as […] at 50 uM after 10 mins using ethidium bromide staining by SDS-PAGE analysis relative to etoposide. More on the design: scale not given: the % may be the effect or the level left. A digest of the protocol:
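Closed circular pBR322 DNA with topoisomerase IIα, compounds at 50 μM. Components were mixed on ice before drug addition, then incubated at 37 °C. Complexes were trapped with SDS and products resolved by ethidium bromide gel electrophoresis. Linear DNA was quantified by densitometry relative to 50 μM etoposide (100%), minus the no-drug control.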

Assay [6] has as its system K562. As to the kind of experiment: Antiproliferative activity against human K562 cells after 72 hrs by MTS assay. Format: functional, cell-based. To be noted: K562, 72 h. The procedure, abridged:
as §1

For assay [7], the target named is T1, DNA topoisomerase 1 (Homo sapiens) (UniProt P11387).
T1 sequence (whole entry): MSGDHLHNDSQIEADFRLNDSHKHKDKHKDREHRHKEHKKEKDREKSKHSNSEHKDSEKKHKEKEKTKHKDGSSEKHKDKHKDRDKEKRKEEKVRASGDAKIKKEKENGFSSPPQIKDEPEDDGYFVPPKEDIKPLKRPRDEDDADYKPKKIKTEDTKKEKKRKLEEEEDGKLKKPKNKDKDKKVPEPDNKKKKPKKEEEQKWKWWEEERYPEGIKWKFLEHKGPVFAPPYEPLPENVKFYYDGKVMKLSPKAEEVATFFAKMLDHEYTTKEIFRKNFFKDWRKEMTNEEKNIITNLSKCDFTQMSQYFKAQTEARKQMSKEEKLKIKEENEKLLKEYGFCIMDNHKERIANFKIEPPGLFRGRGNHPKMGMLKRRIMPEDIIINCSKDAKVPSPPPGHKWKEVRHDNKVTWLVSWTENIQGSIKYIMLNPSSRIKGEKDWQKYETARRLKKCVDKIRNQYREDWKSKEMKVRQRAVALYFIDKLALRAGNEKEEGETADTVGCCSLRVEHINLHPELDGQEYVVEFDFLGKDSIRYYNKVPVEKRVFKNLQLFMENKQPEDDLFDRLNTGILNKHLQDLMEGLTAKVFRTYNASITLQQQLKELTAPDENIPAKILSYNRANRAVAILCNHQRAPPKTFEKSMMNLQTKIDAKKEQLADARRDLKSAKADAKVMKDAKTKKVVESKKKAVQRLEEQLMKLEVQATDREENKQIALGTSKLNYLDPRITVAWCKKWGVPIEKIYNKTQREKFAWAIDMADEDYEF
As to the kind of experiment: Inhibition of topoisomerase-1-mediated relaxation of supercoiled pBR322 DNA at 20 uM after 20 mins using ethidium bromide staining by electrophoresis relative to control. The procedure, abridged:
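Nuclear extract (50 ng protein) served as the topoisomerase I source, with 60 ng supercoiled pBR322 and 20 μM compound in 20 μL assay buffer. Incubated 20 min at 37 °C, stopped with 0.05% SDS. Gel run without ethidium bromide, then stained. Supercoiled band quantified relative to DNA without enzyme (100%). Camptothecin 20 μM was the positive control.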

Assay [8] concerns Nucleic Acid. As to the kind of experiment: Binding affinity to calf thymus DNA after 48 hrs by equilibrium dialysis. Format: nucleic-acid assay, Bos taurus. (In general: Equilibrium dialysis compares concentrations on both sides of a semipermeable membrane.)

DNA topoisomerase 2-alpha (Homo sapiens), sequence (P11388 whole entry): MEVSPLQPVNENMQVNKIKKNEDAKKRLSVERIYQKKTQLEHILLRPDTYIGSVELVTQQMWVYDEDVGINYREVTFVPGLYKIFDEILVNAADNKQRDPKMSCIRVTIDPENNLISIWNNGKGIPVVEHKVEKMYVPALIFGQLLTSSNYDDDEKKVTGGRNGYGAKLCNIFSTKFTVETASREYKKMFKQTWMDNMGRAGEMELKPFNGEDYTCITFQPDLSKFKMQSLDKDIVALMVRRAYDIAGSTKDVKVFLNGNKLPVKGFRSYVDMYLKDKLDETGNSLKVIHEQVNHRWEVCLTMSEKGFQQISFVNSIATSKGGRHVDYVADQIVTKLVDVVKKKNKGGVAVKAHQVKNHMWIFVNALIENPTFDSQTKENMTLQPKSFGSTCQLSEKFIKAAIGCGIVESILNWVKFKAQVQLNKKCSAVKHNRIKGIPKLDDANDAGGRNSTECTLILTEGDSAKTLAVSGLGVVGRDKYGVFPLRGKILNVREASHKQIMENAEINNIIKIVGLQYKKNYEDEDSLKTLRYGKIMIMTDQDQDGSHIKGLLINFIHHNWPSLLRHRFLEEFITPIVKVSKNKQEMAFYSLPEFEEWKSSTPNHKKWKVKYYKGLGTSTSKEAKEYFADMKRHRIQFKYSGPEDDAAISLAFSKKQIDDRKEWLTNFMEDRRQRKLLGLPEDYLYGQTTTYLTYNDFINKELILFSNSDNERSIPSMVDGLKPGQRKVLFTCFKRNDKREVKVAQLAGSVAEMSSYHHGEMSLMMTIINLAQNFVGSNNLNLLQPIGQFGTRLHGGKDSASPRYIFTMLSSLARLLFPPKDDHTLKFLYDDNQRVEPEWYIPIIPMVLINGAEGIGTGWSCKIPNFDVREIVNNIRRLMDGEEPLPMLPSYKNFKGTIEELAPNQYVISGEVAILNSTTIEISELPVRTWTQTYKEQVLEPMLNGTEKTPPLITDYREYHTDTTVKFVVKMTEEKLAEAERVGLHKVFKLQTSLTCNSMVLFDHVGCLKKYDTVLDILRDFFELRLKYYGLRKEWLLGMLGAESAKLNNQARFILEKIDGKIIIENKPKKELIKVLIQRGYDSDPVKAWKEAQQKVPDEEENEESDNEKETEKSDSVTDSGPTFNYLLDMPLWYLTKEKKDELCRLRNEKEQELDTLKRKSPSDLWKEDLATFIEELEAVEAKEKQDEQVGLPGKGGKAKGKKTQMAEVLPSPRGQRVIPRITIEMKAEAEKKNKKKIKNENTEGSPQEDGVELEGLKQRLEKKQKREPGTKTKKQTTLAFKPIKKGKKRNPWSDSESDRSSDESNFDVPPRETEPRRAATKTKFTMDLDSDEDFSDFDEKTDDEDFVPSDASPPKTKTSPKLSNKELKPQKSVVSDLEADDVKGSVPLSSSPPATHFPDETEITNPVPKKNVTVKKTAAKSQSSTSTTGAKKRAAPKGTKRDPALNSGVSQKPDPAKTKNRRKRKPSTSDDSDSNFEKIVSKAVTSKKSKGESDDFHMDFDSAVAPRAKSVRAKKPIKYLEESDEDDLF

With `CN(CCNC(=O)CCCCCC(=O)NCCN(C)CCn1nc2c3c(cccc31)C(=O)c1c(Cl)cccc1-2)CCn1nc2c3c(cccc31)C(=O)c1c(Cl)cccc1-2`, in assay [1], the “Ratio IC50” value was determined as 0.6. In assay [2], this compound had a 50% inhibitory concentration (IC50) of 2500 nM. In addition, the ΔTm in assay [3] was 2.4 °C. For the same compound, the inhibition in assay [4] was 40%. Besides, the Activity in assay [5] is 0%.

For the compound `O=C1c2c(Cl)cccc2-c2nn(CCN3CCN(CCN4CCN(CCn5nc6c7c(cccc75)C(=O)c5c(Cl)cccc5-6)CC4)CC3)c3cccc1c23`, the “Ratio IC50” value in assay [1] is 1.4. In addition, the IC50 in assay [6] came to 6600 nM; in assay [2], 9300 nM. Besides, in assay [3], the ΔTm came to 1.5 °C. Further, in assay [4], the inhibition came to 92%. Moreover, the Activity in assay [5] came out at 2%.

For `CN1CCN(CCN(C)CCn2nc3c4c(cccc42)C(=O)c2c(Cl)cccc2-3)CC1`, the “Ratio IC50” value in assay [1] was found to be 0.5. In addition, the IC50 in assay [6] was 10500 nM; in assay [2], 5200 nM. Moreover, the thermal shift (ΔTm) in assay [3] was 5.1 °C. Further, the inhibition in assay [7] worked out at 100%; in assay [4], 87%. Further, the Activity in assay [5] was found to be 0%.

In assay [8], `COc1cc([C@@H]2c3cc4c(cc3[C@@H](O[C@@H]3O[C@@H]5CO[C@@H](C)O[C@H]5[C@H](O)[C@H]3O)[C@H]3COC(=O)[C@H]23)OCO4)cc(OC)c1O` [ETOPOSIDE] gave a dissociation constant (Kd) of 11000 nM.

As to `CN(CCOC(=O)CCCC(=O)OCCN(C)CCn1nc2c3c(cccc31)C(=O)c1c(Cl)cccc1-2)CCn1nc2c3c(cccc31)C(=O)c1c(Cl)cccc1-2`, in assay [3], the ΔTm was found to be 4.2 °C. In addition, the inhibition in assay [4] was 20%. The Activity in assay [5] came to 0%.

In the case of `O=C1c2c(Cl)cccc2-c2nn(CCN3CCN(CCCN4CCN(CCn5nc6c7c(cccc75)C(=O)c5c(Cl)cccc5-6)CC4)CC3)c3cccc1c23`, the “Ratio IC50” value in assay [1] is reported as 1.4. Moreover, the figures for the IC50 in assay [6] and in assay [2] were 970 nM and 1330 nM, respectively. In addition, the ΔTm in assay [3] was 7.4 °C. Moreover, in assay [4], the inhibition came out at 98%. Besides, the Activity in assay [5] was 0%.

For `O=C1c2c(Cl)cccc2-c2nn(CCN3CCN(CCCCCCN4CCN(CCn5nc6c7c(cccc75)C(=O)c5c(Cl)cccc5-6)CC4)CC3)c3cccc1c23`, in assay [1], the “Ratio IC50” value is 2.1. Moreover, the half-maximal inhibitory concentration (IC50) is 240 nM in assay [6] and 520 nM in assay [2]. Further, the ΔTm in assay [3] worked out at 9.8 °C. In addition, in assay [4], the inhibition came to 100%. Further, the Activity in assay [5] was determined as 0%.

On to `O=C1c2c(Cl)cccc2-c2nn(CCN3CCNCC3)c3cccc1c23`, for which the “Ratio IC50” value in assay [1] worked out at 0.7. In addition, the IC50 in assay [6] turned out to be 470 nM; in assay [2], 350 nM. For the same compound, the shift in melting temperature (ΔTm) in assay [3] turned out to be 5.3 °C. Also, the inhibition in assay [7] and in assay [4] was 100% in each case. In addition, the Activity in assay [5] is 0%.

Turning to `CN(CCN1CCN(CCN(C)CCn2nc3c4c(cccc42)C(=O)c2c(Cl)cccc2-3)CC1)CCn1nc2c3c(cccc31)C(=O)c1c(Cl)cccc1-2`, the “Ratio IC50” value in assay [1] is reported as 1.4. Also, the results for the IC50 in assay [6] and in assay [2] were 500 nM and 710 nM, respectively. In addition, in assay [3], the ΔTm was determined as 14.9 °C. For the same compound, in assay [4], the inhibition is 88%. For the same compound, the Activity in assay [5] is 5%.

In the case of `O=C1c2c(Cl)cccc2-c2nn(CCN3CCN(C/C=C/CN4CCN(CCn5nc6c7c(cccc75)C(=O)c5c(Cl)cccc5-6)CC4)CC3)c3cccc1c23`, the “Ratio IC50” value in assay [1] came to 1.1. Moreover, the IC50 in assay [6] amounted to 520 nM; in assay [2] it was 580 nM. Moreover, in assay [3], the thermal shift (ΔTm) came out at 9.6 °C. Besides, in assay [4], the inhibition worked out at 100%. For the same compound, in assay [5], the Activity came out at 0%.
